Laboratory results: ChEMBL document CHEMBL1938329, “The discovery of potent, selective, and orally active pyrazoloquinolines as PDE10A inhibitors for the treatment of Schizophrenia” (Bioorg Med Chem Lett, 2012)

Legend:
[1] = biological target: cAMP and cAMP-inhibited cGMP 3',5'-cyclic phosphodiesterase 10A (Homo sapiens, UniProt Q9Y233); experiment: Inhibition of recombinant human PDE10A using [3H]cAMP as substrate by scintillation proximity assay
How it was run: (§1)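 Scintillation proximity assay with [³H]cAMP as substrate, measuring hydrolysis of cAMP to AMP by recombinant human PDEs 1–11. Ki values are means of at least two experiments.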

[2] = biological target: Phosphodiesterase 6; experiment: Inhibition of recombinant human PDE6 using [3H]cAMP as substrate by scintillation proximity assay; format: protein assay; how it was run: as §1
[3] = biological target: Phosphodiesterase 6 (Homo sapiens) (UniProt Q13956+P18545+P35913+O43924+P16499+P51160); experiment: Inhibition of recombinant human PDE6 using [3H]cAMP as substrate at 3.6 uM by scintillation proximity assay; format: protein assay
[4] = Drug uptake in rat brain at 10 mg/kg, po after 6 hrs; format: ADME, organism-based; parameters: dose 10 mg/kg, route oral; conditions: read-out: Drug uptake
How it was run: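 Rat cassette-accelerated rapid screen, 10 mg/kg oral. Plasma exposure measured over 0–6 h. Brain drug concentration taken at 6 h. Brain/plasma ratio is brain over plasma drug concentration at 6 h.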

Chain of cAMP and cAMP-inhibited cGMP 3',5'-cyclic phosphodiesterase 10A (Q9Y233 whole entry): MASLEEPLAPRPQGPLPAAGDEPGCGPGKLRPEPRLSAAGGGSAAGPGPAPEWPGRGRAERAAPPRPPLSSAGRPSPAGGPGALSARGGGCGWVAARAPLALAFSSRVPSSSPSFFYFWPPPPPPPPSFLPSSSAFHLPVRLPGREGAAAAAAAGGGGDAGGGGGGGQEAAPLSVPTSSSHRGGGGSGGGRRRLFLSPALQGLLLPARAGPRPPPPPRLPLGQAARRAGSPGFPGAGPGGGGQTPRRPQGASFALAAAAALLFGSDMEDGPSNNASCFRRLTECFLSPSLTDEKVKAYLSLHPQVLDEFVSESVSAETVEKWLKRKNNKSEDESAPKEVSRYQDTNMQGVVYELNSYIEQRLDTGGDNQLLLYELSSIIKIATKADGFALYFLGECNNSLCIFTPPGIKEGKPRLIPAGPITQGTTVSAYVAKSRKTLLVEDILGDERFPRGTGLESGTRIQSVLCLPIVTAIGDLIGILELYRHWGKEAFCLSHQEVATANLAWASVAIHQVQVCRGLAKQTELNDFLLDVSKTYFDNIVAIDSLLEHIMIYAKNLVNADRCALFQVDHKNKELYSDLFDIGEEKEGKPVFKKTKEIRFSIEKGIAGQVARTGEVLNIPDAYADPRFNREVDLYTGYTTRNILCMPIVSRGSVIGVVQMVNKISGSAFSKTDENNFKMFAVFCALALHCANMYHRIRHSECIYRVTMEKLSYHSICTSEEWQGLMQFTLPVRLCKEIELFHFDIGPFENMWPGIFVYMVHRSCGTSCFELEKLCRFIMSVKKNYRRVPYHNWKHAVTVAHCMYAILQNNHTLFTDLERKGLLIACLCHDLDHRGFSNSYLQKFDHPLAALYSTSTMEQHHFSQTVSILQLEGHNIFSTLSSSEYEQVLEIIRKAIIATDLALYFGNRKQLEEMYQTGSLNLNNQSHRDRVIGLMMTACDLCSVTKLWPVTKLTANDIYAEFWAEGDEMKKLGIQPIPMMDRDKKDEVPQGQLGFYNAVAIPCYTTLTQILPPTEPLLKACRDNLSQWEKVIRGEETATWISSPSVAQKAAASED

Row | Ki [1] | Ki [2] | inhibition [3] | concentration at 6 h [4] | SMILES
1 | 0.5 nM | – | – | – | COc1cc(C)c2nc3[nH]nc(C)c3c(N3CCC(CN)CC3)c2c1
2 | 130 nM | 843 nM | – | – | COc1cc(C)c2nc3[nH]nc(C)c3c(NCC3CCCCO3)c2c1 (configuration not stated)
3 | 15 nM | – | – | – | COc1cc(C)c2nc3[nH]nc(C)c3c(N3CCCNCC3)c2c1
4 | 55 nM | – | 48% | – | COc1cc(C)c2nc3[nH]nc(C)c3c(NC3CCNCC3)c2c1
5 | 6 nM | 1811 nM | – | – | COc1cc(C)c2nc3[nH]nc(C)c3c(NCc3ccccn3)c2c1
6 | 550 nM | – | – | – | Cc1n[nH]c2nc3ccccc3c(N3CCNCC3)c12
7 | 409 nM | – | – | – | COc1cc(C)c2nc3[nH]nc(C)c3c(NCCC3CCOCC3)c2c1
8 | 3 nM | – | – | < 10 ng/g | COc1cc(C)c2nc3[nH]nc(C)c3c(N3CCC(C(N)=O)CC3)c2c1
